This is one part of a sample in which hits are shown more often than they occur.
IDH1 R132H inh = blocks human IDH1 R132H reductase activity; diaphorase/resazurin fluorescence, 60 min; inhibition, % at 10 µM; 0.18% of 70,000 active; O75874; in the data active = inhibition above about 34%; inconclusive = no clear call, values can overlap the other calls; inactive = below about 11%;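 also: 0% = DMSO and 100% = no enzyme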
GASC1 inh = blocks human GASC-1 (KDM4C) demethylase activity; Q9H3R0; GST-KDM4C 2-372, H3K9me3 peptide, LANCE TR-FRET; inhibition, % at 12.5 µM; 0.15% of 96,000 active; AID 720574;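 active = mean replicate inhibition above about 25%, with at least 55% of replicates also reaching it, limit read from the data, passing the limit was not always enough; inconclusive = only one of those two conditions met; inactive = neither condition met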
Target sequence (Q9H3R0 2-372 limits assumed): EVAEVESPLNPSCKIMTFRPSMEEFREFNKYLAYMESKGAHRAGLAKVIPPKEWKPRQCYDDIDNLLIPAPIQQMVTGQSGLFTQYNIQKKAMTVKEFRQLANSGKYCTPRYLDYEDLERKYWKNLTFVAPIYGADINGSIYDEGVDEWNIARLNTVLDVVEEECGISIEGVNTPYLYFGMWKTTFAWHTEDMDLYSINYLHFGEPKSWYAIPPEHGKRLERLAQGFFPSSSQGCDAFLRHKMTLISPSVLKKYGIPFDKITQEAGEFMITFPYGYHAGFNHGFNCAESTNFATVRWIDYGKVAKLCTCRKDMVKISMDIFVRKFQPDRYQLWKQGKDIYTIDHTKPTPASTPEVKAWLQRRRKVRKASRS
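Assay system: GST-GASC-1 enzyme fragment 2-372 | Amount: 10 nM enzyme | Medium: HEPES buffer, pH 7.5, plus ascorbate | Reagent: H3K9me3 peptide substrate, Fe(II), 2-oxoglutarate | Doses: Single-point compound screen | Incubation: 30 min demethylation and 1 h detection at room temperature | Measured by: LANCE TR-FRET, excitation 340 nm, emissions 618 and 671 nm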
T cruzi growth-1 = inhibitors of T. cruzi proliferation; 5.9% of 77,000 active; inhibition, % at 8.34 µM; AID 624255; T. cruzi beta-gal in NIH3T3, GalScreen luminescence, 90 h;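 active = mean inhibition above about 93%, with at least 55% of replicates each passing it, limit read from the data, passing the limit was not always enough; inconclusive = only one of those two conditions holds; inactive = neither condition holds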
T cruzi growth-2 = inhibitors of T. cruzi proliferation; shares compounds with T cruzi growth-1; T. cruzi beta-gal in NIH3T3, GalScreen luminescence, 90 h; inhibition, % at 8.35 µM; 72% of 5,600 active; AID 651739;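 active = mean replicate inhibition above about 95% and at least 55% of replicates individually reaching it, limit read from the data; inconclusive = only one of the two criteria is met; inactive = neither criterion is met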
T cruzi growth-3 = Trypanosoma cruzi proliferation inhibition; shares compounds with T cruzi growth-1; T. cruzi beta-gal in NIH3T3, GalScreen luminescence, 90 h; inhibition, % at 2.09 µM; 21% of 5,600 active;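 active = mean inhibition above about 95%, with at least 55% of replicates also reaching it, limit read from the data; inconclusive = meets just one of the two conditions; inactive = meets neither condition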;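 also: plate controls were neutral control median for no effect and positive control median for full effect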
3T3 cytotox = kills mouse NIH/3T3 fibroblasts. shares compounds with T cruzi growth-1. NIH/3T3 viability, CellTiter-Glo ATP luminescence, 90 h. cytotoxicity (signal decrease), % at 8.35 µM. 14% of 5,600 active. AID 651742;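 active = mean signal decrease across replicates above about 35% based on untreated-well scatter, with enough replicates individually passing, limit read from the data; inconclusive = no rule stated though some were filed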;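 also: 0% = median of neutral control wells and 100% = median of positive control wells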
3T3 cytotox 2 = cytotoxicity in mouse NIH/3T3 fibroblasts; shares compounds with T cruzi growth-1; NIH/3T3 viability, CellTiter-Glo ATP luminescence, 90 h; inhibition, % at 24.9 µM; 56% of 5,600 active; AID 651744;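 active = mean loss of cell viability signal at or above a set limit, and enough replicates individually reaching it; inconclusive = meets only the mean limit or only the replicate share; inactive = meets neither condition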;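 also: 0% = median of neutral control wells and 100% = median of positive control wells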
The depositor's hits bear a star.

Screening C[C@H]1CN([C@@H](C)CO)C(=O)c2cccc(NC(=O)c3nc4ccccc4s3)c2O[C@H]1CN(C)Cc1ccccc1 returned GASC1 inh 1 and T cruzi growth-1 77.
For O=C(NC[C@H]1[C@H](c2ccccc2)[C@@H](CO)N1Cc1ccccn1)C1CCCC1 the results were GASC1 inh 4 and T cruzi growth-1 -65.
Screening CCCC(=O)c1ccc(OCc2nc3ccccc3[nH]2)cc1 returned IDH1 R132H inh 0.
`O=C(Nc1cccc(F)c1)N1CCCCN2[C@@H](CO)[C@H](c3ccc(-c4ccccc4F)cc3)[C@@H]2C1` gave GASC1 inh -1, T cruzi growth-1 110*, T cruzi growth-2 99*, T cruzi growth-3 85, 3T3 cytotox 82* and 3T3 cytotox 2 107*.
O=C(O)CCCC(=O)Nc1cccc(Cl)c1 was read as IDH1 R132H inh 0.
For Cc1ccc(NC(=O)CSc2nnc(-c3cccnc3)n2-c2ccc(Br)cc2)cc1F the results were IDH1 R132H inh 0.
`O=S(=O)(c1ccccc1)N1CCCCN2[C@H](C1)[C@@H](c1ccc(-c3ccccc3F)cc1)[C@@H]2CO` gave T cruzi growth-1 17.
Screening COc1ccc(S(=O)(=O)Nc2ccc3c(c2)CC(=O)N([C@@H](C)CO)C[C@@H](C)[C@H](CN(C)Cc2ccc4c(c2)OCO4)O3)cc1 returned IDH1 R132H inh 0, GASC1 inh 0, T cruzi growth-1 113*, T cruzi growth-2 109*, T cruzi growth-3 85, 3T3 cytotox 19 and 3T3 cytotox 2 23.
For COc1ccc(NC(=O)N2CCCCN3[C@H](C2)[C@@H](c2ccc(C#CCC(C)C)cc2)[C@@H]3CO)cc1 the results were GASC1 inh -1 and T cruzi growth-1 73.
For CC(=O)O[C@@H]1C[C@@H](C)[C@](O)(CCc2ccoc2)[C@]23CCC[C@](C)(C(=O)OC2)C13 (some centres not stated) the results were IDH1 R132H inh 0.
CSc1cccc(NC(=O)CSc2nnc(-c3ccco3)n2C)c1 was read as IDH1 R132H inh 0.
Screening COc1ccc(CN2CCN(Cc3cccc(OC)c3OC)CC2)c(OC)c1 returned IDH1 R132H inh 0.
`Cc1nonc1OCCNc1cc(N2CCCC2)ccc1[N+](=O)[O-]` gave IDH1 R132H inh 0.
Screening N#C[C@H]1N[C@@H](CO)[C@H]1c1ccc(C2=CCCC2)cc1 returned GASC1 inh -3 and T cruzi growth-1 46.
CCCN1C(=O)C(O)(CC(=O)c2ccc(OC)c([N+](=O)[O-])c2)c2cc(Br)ccc21 (configuration not stated) was read as IDH1 R132H inh 0.
Screening Cc1ccc(S(=O)(=O)Nc2ccc3c(c2)C(=O)N([C@@H](C)CO)C[C@H](C)[C@H](CN(C)C(=O)Nc2cccc4ccccc24)OCCCC[C@@H](C)O3)cc1 returned GASC1 inh -2 and T cruzi growth-1 69.
C[C@H](CO)N1C[C@H](C)[C@H](CN(C)S(=O)(=O)c2ccccc2F)OCc2ccccc2-c2c(n(C)c3ccccc23)C1=O was read as IDH1 R132H inh 3, GASC1 inh -1, T cruzi growth-1 99*, T cruzi growth-2 104*, T cruzi growth-3 83, 3T3 cytotox 44* and 3T3 cytotox 2 97*.
For C[C@@H]1CN([C@@H](C)CO)S(=O)(=O)c2ccc(-c3ccncc3)cc2O[C@@H]1CN(C)C(=O)CC1CC1 the results were IDH1 R132H inh 7, GASC1 inh 2 and T cruzi growth-1 85.
C[C@H]1CCCCO[C@@H](CN(C)S(=O)(=O)c2cccs2)[C@@H](C)CN([C@@H](C)CO)C(=O)c2cc(NC(=O)Nc3ccc(C(F)(F)F)cc3)ccc2O1 was read as IDH1 R132H inh 1, GASC1 inh 0, T cruzi growth-1 inconclusive, T cruzi growth-2 96*, T cruzi growth-3 110*, 3T3 cytotox -13 and 3T3 cytotox 2 7.
For COc1ccc(/C=C/C(=O)OC2C(C)OC(OC3C4C=COC(OC5OC(CO)C(O)C(O)C5O)C4C4(CO)OC34)C(O)C2O)cc1 (configuration not stated) the results were IDH1 R132H inh 0.
Screening COc1ccccc1C(=O)NC1(C(F)(F)F)C(=O)N(Cc2ccco2)C2=C1C(=O)CC(C)(C)C2 (configuration not stated) returned IDH1 R132H inh 0.
For C[C@@H]1CN([C@@H](C)CO)S(=O)(=O)c2ccc(-c3ccccc3)cc2O[C@@H]1CN(C)C(=O)C1CCCCC1 the results were GASC1 inh -1, T cruzi growth-1 97*, T cruzi growth-2 103*, T cruzi growth-3 82, 3T3 cytotox 26 and 3T3 cytotox 2 80*.
`C/C=C/c1ccc2c(c1)O[C@H](CN(C)Cc1cccnc1)[C@H](C)CN([C@H](C)CO)S2(=O)=O` gave IDH1 R132H inh 0, GASC1 inh -1 and T cruzi growth-1 39.
`CN(C)CC#Cc1ccc([C@H]2[C@@H](CO)N(C(=O)C3CC3)[C@H]2C#N)cc1` gave GASC1 inh 0 and T cruzi growth-1 20.
For CCN(CC(=O)Nc1ccc2c(c1)OCCO2)S(=O)(=O)c1ccc2ccccc2c1 the results were IDH1 R132H inh 0.
Screening CC(NS(=O)(=O)c1ccc(Br)cc1)C(=O)Nc1ccc(Cl)cc1Cl (configuration not stated) returned IDH1 R132H inh 0.
For C[C@@H]1CN([C@@H](C)CO)S(=O)(=O)c2ccc(C#CC3CC3)cc2O[C@H]1CN(C)C(=O)C1CCC1 the results were GASC1 inh 0 and T cruzi growth-1 84.
`CC(C)(C)C(=O)CSc1nnc(-c2ccco2)o1` gave IDH1 R132H inh 1.
`COc1cccc(S(=O)(=O)N2CCCCN3[C@H](CO)[C@@H](c4ccc(-c5cccnc5)cc4)[C@H]3C2)c1` gave GASC1 inh 0 and T cruzi growth-1 55.
OC[C@H]1[C@@H](c2ccc(-c3ccc(F)cc3)cc2)[C@H]2CN(CCC(F)(F)F)CCCCN21 was read as GASC1 inh -2, T cruzi growth-1 102*, T cruzi growth-2 103*, T cruzi growth-3 81, 3T3 cytotox 57* and 3T3 cytotox 2 105*.

Compound activity (PubChem)
